Assay results reported in ChEMBL document CHEMBL1121452, “8-Chloro-1-methyl-6-phenyl-4H-s-triazolo[4,3-a][1,4]benzodiazepines with substituents at C-4” (1980).

What was measured:
Assay type in all cases: functional
[1] = species: Mus musculus; assay: Loss of righting reflex (LORR) was evaluated in CF1 mice
Procedure, shortened: (§1)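 Compounds dissolved or suspended in 0.25% aqueous methylcellulose and given ip to mice in groups of four or six per dose, at several dose levels spaced 0.3 log units apart. Scoring follows previously described procedures. ED50 values in mg/kg were calculated by the Spearman-Karber method.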

[2] = species: Mus musculus; assay: Evaluated for the antagonism of nicotine induced death (D) in CF1 mice; procedure, shortened: as §1
[3] = species: Mus musculus; assay: Evaluated for antagonistic activity on nicotine-induced tonic-extensor convulsions (TE) in CF1 mice; procedure, shortened: as §1
[4] = species: Mus musculus; assay: Evaluated for the pentylene induced clonic convulsions (P) in CF1 mice; procedure, shortened: as §1
[5] = species: Mus musculus; assay: Loss of traction (TR) was evaluated in CF1 mice; procedure, shortened: as §1
[6] = species: Mus musculus; assay: Loss of traction (TR) was evaluated in mice; procedure, shortened: as §1
[7] = species: Mus musculus; assay: Loss of righting reflex (LORR) was evaluated in mice; procedure, shortened: as §1

CCOC(=O)CC1(C(=O)OCC)N=C(c2ccccc2)c2cc(Cl)ccc2-n2c(C)nnc21 (centres undefined)
ED50 [1]: > 200 mg/kg | ED50 [2]: > 200 mg/kg | ED50 [3]: > 200 mg/kg | ED50 [4]: > 50 mg/kg | ED50 [5]: > 200 mg/kg

Cc1nnc2n1-c1ccc(Cl)cc1C(c1ccccc1)=NC2 [ALPRAZOLAM]
ED50 [6]: 0.6 mg/kg | ED50 [1]: > 100 mg/kg | ED50 [2]: 0.02 mg/kg | ED50 [3]: 0.02 mg/kg | ED50 [4]: 0.2 mg/kg

CCOC(=O)C1(N)N=C(c2ccccc2)c2cc(Cl)ccc2-n2c(C)nnc21 (centres undefined)
ED50 [1]: > 200 mg/kg | ED50 [2]: 4.5 mg/kg | ED50 [3]: 3.1 mg/kg | ED50 [4]: 32 mg/kg | ED50 [5]: 159 mg/kg

Cc1nnc2n1-c1ccc(Cl)cc1C(c1ccccc1)N=C2N (centres undefined)
ED50 [1]: > 200 mg/kg | ED50 [2]: 40 mg/kg | ED50 [3]: 40 mg/kg | ED50 [4]: > 100 mg/kg | ED50 [5]: > 200 mg/kg

Cc1nnc2n1-c1ccc(Cl)cc1C(c1ccccc1)=NC2CC(=O)O (centres undefined)
ED50 [2]: 0.9 mg/kg | ED50 [3]: 0.9 mg/kg | ED50 [4]: 5 mg/kg | ED50 [5]: 13 mg/kg | ED50 [7]: > 200 mg/kg

Cc1nnc2n1-c1ccc(Cl)cc1C(c1ccccc1)=[N+]([O-])C2
ED50 [1]: > 200 mg/kg | ED50 [2]: 0.2 mg/kg | ED50 [3]: 0.2 mg/kg | ED50 [4]: 1.8 mg/kg | ED50 [5]: 10 mg/kg

Cc1nnc2n1-c1ccc(Cl)cc1C1(c3ccccc3)ON1C2 (centres undefined)
ED50 [1]: > 25 mg/kg | ED50 [2]: 0.12 mg/kg | ED50 [3]: 0.12 mg/kg | ED50 [4]: 0.2 mg/kg | ED50 [5]: 2.5 mg/kg

CCOC(=O)C1(C)N=C(c2ccccc2)c2cc(Cl)ccc2-n2c(C)nnc21 (centres undefined)
ED50 [1]: > 200 mg/kg | ED50 [2]: 18 mg/kg | ED50 [3]: 16 mg/kg | ED50 [4]: 40 mg/kg | ED50 [5]: 112 mg/kg

Cc1nnc2n1-c1ccc(Cl)cc1C(c1ccccc1)NC2=O (centres undefined)
ED50 [1]: > 100 mg/kg | ED50 [3]: > 100 mg/kg | ED50 [4]: > 25 mg/kg | ED50 [5]: > 100 mg/kg

CC(=O)OC1N=C(c2ccccc2)c2cc(Cl)ccc2-n2c(C)nnc21 (centres undefined)
ED50 [1]: > 200 mg/kg | ED50 [2]: 1 mg/kg | ED50 [3]: 1 mg/kg | ED50 [4]: 8.9 mg/kg | ED50 [5]: 18 mg/kg

Cc1nnc2n1-c1ccc(Cl)cc1C(c1ccccc1)=NC2C (centres undefined)
ED50 [2]: 0.056 mg/kg | ED50 [3]: 0.056 mg/kg | ED50 [4]: 0.1 mg/kg | ED50 [5]: 1.8 mg/kg | ED50 [7]: > 200 mg/kg

Cc1nnc2n1-c1ccc(Cl)cc1C(c1ccccc1)=NC2N (centres undefined)
ED50 [2]: 0.63 mg/kg | ED50 [3]: 0.36 mg/kg | ED50 [4]: 3.5 mg/kg | ED50 [5]: 18 mg/kg | ED50 [7]: > 100 mg/kg

Cc1nnc2n1-c1ccc(Cl)cc1C(c1ccccc1)=NC2O (centres undefined) [4-HYDROXY-ALPRAZOLAM]
ED50 [1]: > 50 mg/kg | ED50 [2]: 4 mg/kg | ED50 [3]: 4 mg/kg | ED50 [4]: 8.9 mg/kg | ED50 [5]: 23 mg/kg

CCOC(=O)C1N=C(c2ccccc2)c2cc(Cl)ccc2-n2c(C)nnc21 (centres undefined)
ED50 [2]: 45 mg/kg | ED50 [3]: 50 mg/kg | ED50 [4]: > 100 mg/kg | ED50 [5]: > 100 mg/kg | ED50 [7]: > 100 mg/kg
